The values that follow come from ChEMBL document CHEMBL4251680, “Catecholic Isoquinolines from Portulaca oleracea and Their Anti-inflammatory and β2-Adrenergic Receptor Agonist Activity” (J Nat Prod, 2018).

As a reminder, the EC50 is the midpoint of the concentration-response curve.

In one experiment the test system is RAW264.7. The experiment is described as follows: cells. As to conditions: Mus musculus, RAW264.7, 24 h.
In experiment [1] the target is T1, Beta-2 adrenergic receptor (Homo sapiens, UniProt P07550). The experiment is described as follows: Agonist activity at human beta2-AR expressed in CHOK1 cells co-expressing Galpha15 at 100 uM measured after 21 secs to 120 secs by Calcium-4 dye based FLIPR assay relative to 1 uM isoproterenol. Format: functional, cell-based. In outline: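 CHO-K1/Gα15 cells stably expressing β2-AR, grown in Ham's F12 with 10% FBS, hygromycin B and zeocin. Plated at 1.5 × 10^4 cells/well, 18 h, then loaded with FLIPR Calcium 4 dye for 1 h at 37 °C and 15 min at room temperature. Compounds from DMSO stocks diluted in HBSS/20 mM HEPES pH 7.4, added at 21 s. Read 120 s; stimulation ratio = (ΔRFU − background) relative to isoproterenol.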
Target sequence in this assay (P07550 whole entry, looked up): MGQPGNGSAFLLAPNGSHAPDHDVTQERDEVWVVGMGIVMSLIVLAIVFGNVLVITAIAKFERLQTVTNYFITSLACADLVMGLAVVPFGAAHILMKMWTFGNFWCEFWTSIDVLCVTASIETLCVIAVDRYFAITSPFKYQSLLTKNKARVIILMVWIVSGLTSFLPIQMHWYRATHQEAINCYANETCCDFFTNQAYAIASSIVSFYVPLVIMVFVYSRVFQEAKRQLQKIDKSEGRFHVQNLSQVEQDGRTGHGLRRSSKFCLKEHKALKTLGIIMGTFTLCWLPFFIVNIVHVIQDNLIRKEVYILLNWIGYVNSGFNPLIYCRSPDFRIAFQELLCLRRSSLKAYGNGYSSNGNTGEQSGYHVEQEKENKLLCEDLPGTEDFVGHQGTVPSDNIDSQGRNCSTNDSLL

In experiment [2] the target is T1, Beta-2 adrenergic receptor. The experiment is described as follows: Agonist activity at human beta2-AR expressed in CHOK1 cells co-expressing Galpha15 measured after 21 secs to 120 secs by Calcium-4 dye based FLIPR assay. It is filed as functional, cell-based.
Target sequence in this assay (P07550 whole entry): as the sequence (P07550 whole entry, looked up) above

In the experiment with RAW264.7, `O=C1CC[C@H]2c3cc(O)c(O)cc3CCN12` came in with a concentration for a half-maximal effect (EC50) of 35.4 µM. Further, the Activity in experiment [1] was 70.2%.

In the case of `C[C@@H]1NCCc2cc(O)c(O)cc21`, the EC50 with RAW264.7 was 58.7 µM. In addition, the Activity in experiment [1] was 35.5%.

`Oc1cc2c(cc1O)C(c1ccco1)=NCC2`: the figures for the EC50 (in the experiment on RAW264.7; in experiment [2]) were 18.1 µM and 5.1 µM, respectively. In addition, in experiment [1], the Activity stood at 91.8%.

The molecule `O=C1NCCc2cc(O)c(O)cc21` yielded an EC50 in the experiment on RAW264.7 of 126 µM. Moreover, the Activity in experiment [1] was determined as 0.5%.

With `CCOC(=O)CC[C@@H]1NCCc2cc(O)c(O)cc21`, the half-maximal effective concentration (EC50) in the experiment with RAW264.7 was determined as 36.3 µM. Further, the Activity in experiment [1] was 42%.

Turning to `NCCc1ccc(O)c(O)c1S(=O)(=O)O`, in the experiment on RAW264.7, a half-maximal response (EC50) required 310 µM. For the same molecule, the Activity in experiment [1] was found to be 39.3%.

For the molecule `Oc1cc2c(cc1O)[C@@H](Cc1ccccc1)NCC2`, the EC50 with RAW264.7 came out at 107 µM; in experiment [2] it was 0.0879 µM. In addition, in experiment [1], the Activity came to 90.8%.

`CC(C)C[C@H]1NCCc2cc(O)c(O)cc21` yielded an EC50 in the experiment on RAW264.7 of 498 µM. Besides, the Activity in experiment [1] turned out to be 70.9%.

As for `Oc1cc2c(cc1O)CCN=C2`, the EC50 with RAW264.7 amounted to 248 µM. Moreover, the Activity in experiment [1] was found to be 41.1%.

`CC1=NCCc2cc(O)c(O)cc21` registered an EC50 in the experiment on RAW264.7 of 209 µM. Also, the Activity in experiment [1] came to 37.7%.

`Oc1cc2c(cc1O)CC[N+](Cc1ccco1)=C2` displayed an EC50 in the experiment with RAW264.7 of 87.9 µM. The Activity in experiment [1] was 11.4%.

Turning to `OCc1ccc(C2=NCCc3cc(O)c(O)cc32)o1`, the EC50 with RAW264.7 worked out at 203 µM. In experiment [1], the Activity stood at 70.6%.

On to `NCCc1ccc(O)c(O)c1` [DOPAMINE], for which the EC50 in the experiment with RAW264.7 is 18 µM. In experiment [1], the Activity is 86.4%.

Take `O=C1c2cc(O)c(O)cc2CCn2cccc21`: a half-maximal response with RAW264.7 (EC50) required 225 µM. Also, the Activity in experiment [1] is -11.5%.

In turn, `O=C(NO)c1ccc(O)c(O)c1` yielded an EC50 in the experiment on RAW264.7 of 82.4 µM.
